Laboratory results: ChEMBL document CHEMBL1155720, “Antioxidant principles from Bauhinia tarapotensis” (J Nat Prod, 2001)

Tests used:
Format in all cases: functional
[1] = Antioxidant activity against beta-carotene and linoleic acid assessed asbleaching of beta-carotene at 60 mins by autooxidation assay
Outline: (§1)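 β-carotene bleaching (Pratt method): linolenic acid 20 mg and Tween 20 200 mg plus β-carotene 2 mg in 10 mL CHCl3. CHCl3 removed, then 50 mL oxygen-saturated distilled water added. Samples oxidized at 50 °C for 3 h, A470 read at intervals. AA = 100[1 − (A0 − At)/(A00 − A0t)], comparing absorbance at start and at time t with and without compound.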

[2] = test system: Radical scavenging activity; test: Antioxidant activity assessed as DPPH free radical scavenging activity after 30 mins
Outline: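 Pure compound in methanol, 30 µL added to 3 mL of 0.004% DPPH in MeOH. A517 read after 30 min and percent inhibition calculated. IC50 is the concentration scavenging 50% of DPPH radical.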

[3] = Antioxidant activity assessed as trolox equivalents of ABTS radical scavenging activity by TEAC assay
Outline: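 ABTS•+ made from 7 mM ABTS in water with 2.45 mM potassium persulfate, kept 12 h in the dark at room temperature. Diluted in PBS pH 7.4 to A734 0.70 and equilibrated at 30 °C. Samples in methanol at 0.3–2 mM, 10 µL added to 1 mL ABTS•+. Percent inhibition of A734 measured against a methanol blank, in triplicate, and plotted against concentration. TEAC is the Trolox concentration giving the same inhibition as 1 mM compound.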

[4] = Antioxidant activity against beta-carotene and linoleic acid assessed asbleaching of beta-carotene at 120 mins by autooxidation assay; outline: as §1

SMILES | Activity [1] | IC50 [2] | Activity [3] | Activity [4]
COc1cc([C@@H]2c3cc(O)c(OC)cc3C[C@H](CO)[C@H]2CO[C@@H]2O[C@H](CO)[C@@H](O)[C@H](O)[C@H]2O)ccc1O | -10 | 10.5 µM | 0.826 | -6.2
O=C(O)/C=C/c1ccc(O)c(O)c1 |  |  | 1.26 | 
O=c1cc(-c2ccc(O[C@@H]3O[C@H](CO)[C@@H](O)[C@H](O)[C@H]3O)c(O)c2)oc2cc(O)cc(O)c12 | 16.2 |  | 0.445 | 10
O=C1C=C[C@H](O)C[C@@]1(O)CCO (relative stereo) | 43 |  | 0.076 | 9.7
O=C(/C=C/c1ccc(O)c(O)c1)OCC(O)(CO)C(O)C(=O)O (stereo not drawn) | 25.2 |  | 0.484 | 20.5
Cc1cc(C(C)(C)C)c(O)c(C(C)(C)C)c1 | 63.9 |  |  | 62.5
C[C@@H]1O[C@@H](O[C@@H]2[C@@H](O)[C@H](OCCc3ccc(O)c(O)c3)O[C@H](COC(=O)/C=C/c3ccc(O)c(O)c3)[C@H]2O)[C@H](O)[C@H](O)[C@H]1O [ISOACTEOSIDE] | 24.6 | 1.3 µM | 1.23 | 7.2
O=C(O)c1c[nH]c2ccccc12 | -10.1 |  | 0.092 | -6.5
COc1cc([C@H]2OC[C@]3(O[C@@H]4O[C@H](CO)[C@@H](O)[C@H](O)[C@H]4O)[C@@H](c4ccc(O)c(OC)c4)OC[C@H]23)ccc1O | 10.7 | 20.3 µM | 0.935 | 8.5
C[C@@H]1O[C@@H](OC[C@H]2O[C@@H](Oc3c(-c4ccc(O)c(O)c4)oc4cc(O)cc(O)c4c3=O)[C@H](O)[C@@H](O)[C@@H]2O)[C@H](O)[C@H](O)[C@H]1O |  |  | 2.42 | 
